Experimental data from ChEMBL document CHEMBL4000184, “Synthesis of Novel c(AmpRGD)-Sunitinib Dual Conjugates as Molecular Tools Targeting the αvβ3 Integrin/VEGFR2 Couple and Impairing Tumor-Associated Angiogenesis” (J Med Chem, 2017).
Activity calls are given as the source filed them. The rule behind the calls is not given here.

What was measured:
[1] = molecular target: T1, Integrin alpha-V/beta-3 (Homo sapiens, UniProt P05106+P06756); conditions: 1 to 10000 nM
[2] = Cytotoxicity against human EPC assessed as cell viability at 1 uM measured after 24 to 72 hrs by trypan blue exclusion assay; format: cell-based
Method in brief: (§1)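 Human cord-blood EPCs seeded at 6,000 cells/well on gelatin, adhered 4 h in complete medium. Then placed in serum-free medium with VEGF-A 20 ng/mL and compound at 1 μM, re-added every 24 h. Cell number and viability measured by trypan blue exclusion at 24, 48 and 72 h. Triplicate, repeated at least three times.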

[3] = Antiangiogenic activity in human EPC assessed as inhibition of VEGF-A induced tubule formation at 10 nM measured after 6 hrs by matrigel based phase contrast microscopic analysis relative to control; format: functional
Method in brief: (§2)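 EPCs grown 24 h in EGM-2, trypsinized, resuspended in serum/growth-factor-free EGM-2 with VEGF-A 20 ng/mL plus compound (0.01, 0.1, 1.0 μM) and seeded on growth-factor-reduced Matrigel at 7×10^4 cells/well. Incubated 6 h at 37 °C, photographed by phase contrast. Loops counted in four random fields per well, given as % reduction vs untreated cells. Triplicate.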

[4] = molecular target: T1, Integrin alpha-V/beta-3; assay: Drug internalization in human EPC assessed as alphavbeta3-mediated drug uptake by measuring intracellular content per mg protein at 1 uM measured after 1 hr by HPLC-ESI-MS/MS analysis; format: ADME, cell-based
Method in brief: (§3)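 Confluent EPCs in serum- and growth-factor-free medium received compound at 1 μM final for 1 h at 37 °C. Cells washed with PBS, then extracted immediately or 8 h later with ethanol at 4 °C. Extract measured by HPLC-ESI-MS/MS; protein by Bradford. Reported as nmol/mg protein; uptake rate as pmol/min/mg protein over the first hour. Triplicate.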
Target sequence in this assay (P05106 27-788 limits assumed): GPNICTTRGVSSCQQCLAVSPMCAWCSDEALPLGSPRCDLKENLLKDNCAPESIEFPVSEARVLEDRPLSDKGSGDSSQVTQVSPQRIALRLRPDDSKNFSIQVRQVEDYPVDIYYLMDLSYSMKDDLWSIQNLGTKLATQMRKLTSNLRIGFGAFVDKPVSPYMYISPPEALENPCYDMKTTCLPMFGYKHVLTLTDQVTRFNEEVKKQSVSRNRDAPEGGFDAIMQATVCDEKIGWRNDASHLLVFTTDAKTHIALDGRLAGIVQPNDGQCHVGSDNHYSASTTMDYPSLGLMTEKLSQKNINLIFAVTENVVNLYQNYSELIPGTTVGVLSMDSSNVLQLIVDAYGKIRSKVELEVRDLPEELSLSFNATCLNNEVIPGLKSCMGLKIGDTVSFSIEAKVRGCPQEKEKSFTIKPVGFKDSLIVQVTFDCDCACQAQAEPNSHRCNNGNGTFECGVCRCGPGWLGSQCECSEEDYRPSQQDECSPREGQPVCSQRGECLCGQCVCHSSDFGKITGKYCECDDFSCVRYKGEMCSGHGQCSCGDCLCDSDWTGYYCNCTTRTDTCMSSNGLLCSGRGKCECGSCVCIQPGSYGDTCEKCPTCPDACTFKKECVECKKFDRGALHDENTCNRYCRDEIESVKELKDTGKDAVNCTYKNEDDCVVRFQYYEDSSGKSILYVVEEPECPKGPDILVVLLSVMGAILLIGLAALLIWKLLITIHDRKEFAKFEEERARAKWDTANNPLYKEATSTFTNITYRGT
Target sequence in this assay (P06756 31-889 limits assumed): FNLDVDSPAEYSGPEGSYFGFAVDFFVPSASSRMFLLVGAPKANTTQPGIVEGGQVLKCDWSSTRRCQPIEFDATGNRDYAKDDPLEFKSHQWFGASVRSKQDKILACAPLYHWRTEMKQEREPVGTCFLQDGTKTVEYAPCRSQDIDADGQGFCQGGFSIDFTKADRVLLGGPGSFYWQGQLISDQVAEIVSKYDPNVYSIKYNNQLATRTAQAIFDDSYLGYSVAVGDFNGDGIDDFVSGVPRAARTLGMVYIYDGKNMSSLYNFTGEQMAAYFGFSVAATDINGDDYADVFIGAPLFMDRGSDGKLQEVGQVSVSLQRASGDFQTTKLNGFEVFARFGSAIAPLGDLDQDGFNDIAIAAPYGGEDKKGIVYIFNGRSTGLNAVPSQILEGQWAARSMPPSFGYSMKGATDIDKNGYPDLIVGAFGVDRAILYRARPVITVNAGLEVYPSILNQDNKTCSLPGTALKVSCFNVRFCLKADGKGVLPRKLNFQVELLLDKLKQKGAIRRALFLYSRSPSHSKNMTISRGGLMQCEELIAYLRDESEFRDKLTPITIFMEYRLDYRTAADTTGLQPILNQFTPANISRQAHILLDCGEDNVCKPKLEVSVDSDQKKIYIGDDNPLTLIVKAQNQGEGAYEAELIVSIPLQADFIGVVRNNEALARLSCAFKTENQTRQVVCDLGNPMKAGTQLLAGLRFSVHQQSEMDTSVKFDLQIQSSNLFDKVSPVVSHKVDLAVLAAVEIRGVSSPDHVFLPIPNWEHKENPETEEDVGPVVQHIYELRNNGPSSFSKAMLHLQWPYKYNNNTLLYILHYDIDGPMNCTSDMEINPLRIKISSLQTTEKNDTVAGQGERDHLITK
Target sequence in this assay (P06756 891-1048 limits assumed): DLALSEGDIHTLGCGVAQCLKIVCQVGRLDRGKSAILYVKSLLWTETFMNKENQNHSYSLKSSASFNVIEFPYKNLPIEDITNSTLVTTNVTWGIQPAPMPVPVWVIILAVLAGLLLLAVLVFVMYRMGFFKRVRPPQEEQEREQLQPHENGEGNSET

[5] = Inhibition of VEGF-A-induced cell proliferation in human EPC at 1 uM measured after 24 hrs by trypan blue exclusion assay relative to control; format: functional
Method in brief: as §1

[6] = test system: EPC; assay: Inhibition of VEGF-A-induced cell proliferation in human EPC at 1 uM measured after 72 hrs by trypan blue exclusion assay; format: functional, cell-based
Method in brief: as §1

[7] = molecular target: T1, Integrin alpha-V/beta-3; assay: Drug uptake in human EPC assessed as alphavbeta3-mediated drug uptake by measuring intracellular content per mg protein at 1 uM measured after 8 hr by HPLC-ESI-MS/MS analysis; format: ADME, cell-based
Method in brief: as §3
Target sequence in this assay (P05106 27-788 limits assumed): as the sequence (P05106 27-788 limits assumed) above
Target sequence in this assay (P06756 31-889 limits assumed): as the sequence (P06756 31-889 limits assumed) above
Target sequence in this assay (P06756 891-1048 limits assumed): as the sequence (P06756 891-1048 limits assumed) above

[8] = Stability in rat plasma assessed as compound remaining at 1 uM measured up to 8 hrs by HPLC-UV-Vis analysis; format: ADME, cell-free; conditions: read-out: Stability
Method in brief: (§4)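 Rat or human plasma diluted to 80% v/v with 100 mM PBS pH 7.4; compound at 1 μM final, 37 °C, protected from light. Aliquots sampled over time up to 8 h, quenched with two volumes MeCN, centrifuged, and analyzed by HPLC-UV-Vis for % compound remaining.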

[9] = n-Octanol-buffer distribution coefficient, log D of the compound at pH 7.4 incubated for 4 hrs by HPLC-UV-vis based shake flask method; format: physicochemical
Method in brief: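 Shake-flask partition between n-octanol and 50 mM MOPS pH 7.4 (ionic strength 0.15 M, KCl) at 25 ± 3 °C. Phases pre-saturated and equilibrated 4 h in the dark; each phase analyzed by HPLC-UV-Vis. Mean of at least three runs with different volume ratios.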

[10] = Stability in human plasma assessed as compound remaining at 1 uM measured up to 8 hrs by HPLC-UV-Vis analysis; format: ADME, cell-free; conditions: read-out: Stability
Method in brief: as §4

[11] = test system: Mus musculus; assay: In vivo antiangiogenic activity in EHS derived matrigel plug implanted FVB mouse assessed as inhibition of VEGF-A-induced angiogenesis at 10 mg/kg, by microscopic method
[12] = test system: EPC; assay: Inhibition of VEGF-A-induced cell proliferation in human EPC at 1 uM measured after 48 hrs by trypan blue exclusion assay; format: functional, cell-based
Method in brief: as §1

[13] = molecular target: T1, Integrin alpha-V/beta-3; assay: Displacement of biotinylated vitronectin from recombinant human integrin alphaVbeta3 dark incubated for 3 hrs by solid-phase receptor binding assay; format: protein-complex assay
Method in brief: (§5)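 Recombinant human αvβ3 or α5β1 coated at 0.5 μg/mL overnight at 4 °C in Tris-HCl pH 7.4 buffer with Mn2+, Ca2+, Mg2+, then blocked with 1% BSA. Streptavidin-peroxidase read-out at 415 nm. Triplicate wells, nonlinear regression, run in duplicate.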
Target sequence in this assay (P05106 27-788 limits assumed): as the sequence (P05106 27-788 limits assumed) above
Target sequence in this assay (P06756 31-889 limits assumed): as the sequence (P06756 31-889 limits assumed) above
Target sequence in this assay (P06756 891-1048 limits assumed): as the sequence (P06756 891-1048 limits assumed) above

[14] = molecular target: T1, Integrin alpha-V/beta-3; assay: Drug internalization in human EPC assessed as alphavbeta3-mediated drug uptake per mg protein at 1 uM measured after 1 hr by HPLC-ESI-MS/MS analysis; format: ADME
Method in brief: as §3
Target sequence in this assay (P05106 27-788 limits assumed): as the sequence (P05106 27-788 limits assumed) above
Target sequence in this assay (P06756 31-889 limits assumed): as the sequence (P06756 31-889 limits assumed) above
Target sequence in this assay (P06756 891-1048 limits assumed): as the sequence (P06756 891-1048 limits assumed) above

[15] = molecular target: T1, Integrin alpha-V/beta-3; assay: Inhibition of vitronectin binding to alphaVbeta3 in human EPC in presence of MnCl2 measured after 30 mins by crystal violet staining based cell adhesion assay
Method in brief: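 Plates coated overnight with vitronectin at 4 °C and blocked with PBS/1% BSA. EPCs in serum-free medium preincubated with compound (1–10000 nM) for 30 min at 37 °C with 2.0 mmol/L MnCl2. Plated at 5-6×10^4 cells/well for 1 h at 37 °C. Adherent cells stained with crystal violet, read at 540 nm; % inhibition vs untreated. Triplicate, repeated at least three times.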

[16] = molecular target: T1, Integrin alpha-V/beta-3; assay: Drug internalization in human EPC assessed as alphavbeta3-mediated drug uptake at 1 uM measured after 1 hr by HPLC-ESI-MS/MS analysis; format: ADME
Method in brief: as §3
Target sequence in this assay (P05106 27-788 limits assumed): as the sequence (P05106 27-788 limits assumed) above
Target sequence in this assay (P06756 31-889 limits assumed): as the sequence (P06756 31-889 limits assumed) above
Target sequence in this assay (P06756 891-1048 limits assumed): as the sequence (P06756 891-1048 limits assumed) above

[17] = molecular target: T2, Vascular endothelial growth factor receptor 2 (Homo sapiens, UniProt P35968); conditions: at 1 µM
[18] = molecular target: T3, Integrin alpha-5/beta-1 (Homo sapiens, UniProt P05556+P08648); assay: Displacement of biotinylated fibronectin from recombinant human integrin alpha5beta1 dark incubated for 3 hrs by solid-phase receptor binding assay; format: protein-complex assay
Method in brief: as §5

[19] = Drug uptake in human EPC at 1 uM measured after 1 hr in presence of alphaVbeta3 integrin ligand c(AmpRGD) amine by HPLC-ESI-MS/MS analysis; format: ADME, cell-based
Method in brief: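 EPCs detached with Accutase, resuspended in serum-free medium, and given compound at 1 μM with or without c(AmpRGD) amine at 100 μM. Incubated at 37 °C, 10% CO2, then washed by centrifugation. Pellets extracted with ethanol at 4 °C for 10 min; content measured by HPLC-ESI-MS/MS.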

[20] = test system: EPC; assay: Antiangiogenic activity in human EPC assessed as inhibition of VEGF-A induced tubule formation at 0.1 to 1 uM measured after 6 hrs by matrigel based phase contrast microscopic analysis; format: functional, cell-based
Method in brief: as §2

[21] = molecular target: Platelet-derived growth factor receptor beta (Homo sapiens, UniProt P09619); assay: Inhibition of recombinant human PDGFRbeta expressed in insect cells using Ulight-Poly GAT[EAY(1:1:1)]n as substrate measured after 30 mins by LANCE method
[22] = molecular target: T2, Vascular endothelial growth factor receptor 2; assay: Inhibition of recombinant human VEGFR2 expressed in Sf9 cells using Ulight-CAGAGAIETDKEYYTVKD as substrate measured after 60 mins by LANCE method
[23] = molecular target: T3, Integrin alpha-5/beta-1; assay: Inhibition of alpha5beta1 (unknown origin); format: protein-complex assay
[24] = molecular target: Integrin alpha-V/beta-5 (Homo sapiens, UniProt P06756+P18084); assay: Displacement of biotinylated vitronectin from human integrin alphaVbeta5 measured after 3 hrs by solid-phase receptor binding assay; format: protein-complex assay
[25] = molecular target: T1, Integrin alpha-V/beta-3; assay: Displacement of biotinylated vitronectin from human integrin alphaVbeta3 measured after 3 hrs by solid-phase receptor binding assay; format: protein-complex assay
Method in brief: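 Recombinant human αvβ3 or α5β1 coated at 0.5 μg/mL overnight at 4 °C in Tris-HCl pH 7.4 buffer with Mn2+, Ca2+, Mg2+, then blocked with 1% BSA. Triplicate wells, nonlinear regression, run in duplicate.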
Target sequence in this assay (P05106 27-788 limits assumed): as the sequence (P05106 27-788 limits assumed) above
Target sequence in this assay (P06756 31-889 limits assumed): as the sequence (P06756 31-889 limits assumed) above
Target sequence in this assay (P06756 891-1048 limits assumed): as the sequence (P06756 891-1048 limits assumed) above

T2 sequence (P35968 whole entry): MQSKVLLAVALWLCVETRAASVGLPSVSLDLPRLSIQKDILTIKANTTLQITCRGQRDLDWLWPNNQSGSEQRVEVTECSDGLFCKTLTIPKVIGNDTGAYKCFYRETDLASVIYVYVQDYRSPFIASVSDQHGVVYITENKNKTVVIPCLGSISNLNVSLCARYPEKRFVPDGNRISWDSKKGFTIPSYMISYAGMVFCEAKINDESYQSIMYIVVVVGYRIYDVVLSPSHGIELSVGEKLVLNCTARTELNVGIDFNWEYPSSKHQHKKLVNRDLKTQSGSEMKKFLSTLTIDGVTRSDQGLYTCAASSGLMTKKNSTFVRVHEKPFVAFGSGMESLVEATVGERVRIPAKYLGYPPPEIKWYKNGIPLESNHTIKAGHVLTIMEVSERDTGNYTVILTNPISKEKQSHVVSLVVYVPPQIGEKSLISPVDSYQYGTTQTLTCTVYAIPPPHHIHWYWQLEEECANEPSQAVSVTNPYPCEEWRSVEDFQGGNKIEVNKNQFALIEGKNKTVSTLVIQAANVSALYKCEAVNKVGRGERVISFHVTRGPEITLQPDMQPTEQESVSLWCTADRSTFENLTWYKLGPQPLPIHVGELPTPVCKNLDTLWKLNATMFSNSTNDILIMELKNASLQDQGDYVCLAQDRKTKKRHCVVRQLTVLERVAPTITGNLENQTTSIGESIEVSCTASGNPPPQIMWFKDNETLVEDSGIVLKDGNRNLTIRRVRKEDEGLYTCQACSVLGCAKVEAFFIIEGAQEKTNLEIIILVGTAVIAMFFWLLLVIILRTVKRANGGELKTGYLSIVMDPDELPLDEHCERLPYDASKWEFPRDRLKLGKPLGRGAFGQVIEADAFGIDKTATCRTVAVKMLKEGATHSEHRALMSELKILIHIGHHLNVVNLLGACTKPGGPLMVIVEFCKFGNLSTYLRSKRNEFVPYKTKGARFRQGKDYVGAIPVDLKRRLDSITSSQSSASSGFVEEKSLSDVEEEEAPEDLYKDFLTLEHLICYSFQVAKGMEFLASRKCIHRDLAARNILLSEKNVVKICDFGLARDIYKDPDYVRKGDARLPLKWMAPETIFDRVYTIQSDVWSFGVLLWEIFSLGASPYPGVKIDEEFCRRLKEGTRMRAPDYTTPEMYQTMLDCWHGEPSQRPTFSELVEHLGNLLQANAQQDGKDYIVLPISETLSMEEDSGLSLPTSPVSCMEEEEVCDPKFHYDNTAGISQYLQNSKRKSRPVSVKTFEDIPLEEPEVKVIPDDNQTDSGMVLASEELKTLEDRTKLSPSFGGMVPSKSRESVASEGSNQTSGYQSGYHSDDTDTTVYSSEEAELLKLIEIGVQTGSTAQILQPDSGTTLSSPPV
Chain of Platelet-derived growth factor receptor beta (P09619 whole entry): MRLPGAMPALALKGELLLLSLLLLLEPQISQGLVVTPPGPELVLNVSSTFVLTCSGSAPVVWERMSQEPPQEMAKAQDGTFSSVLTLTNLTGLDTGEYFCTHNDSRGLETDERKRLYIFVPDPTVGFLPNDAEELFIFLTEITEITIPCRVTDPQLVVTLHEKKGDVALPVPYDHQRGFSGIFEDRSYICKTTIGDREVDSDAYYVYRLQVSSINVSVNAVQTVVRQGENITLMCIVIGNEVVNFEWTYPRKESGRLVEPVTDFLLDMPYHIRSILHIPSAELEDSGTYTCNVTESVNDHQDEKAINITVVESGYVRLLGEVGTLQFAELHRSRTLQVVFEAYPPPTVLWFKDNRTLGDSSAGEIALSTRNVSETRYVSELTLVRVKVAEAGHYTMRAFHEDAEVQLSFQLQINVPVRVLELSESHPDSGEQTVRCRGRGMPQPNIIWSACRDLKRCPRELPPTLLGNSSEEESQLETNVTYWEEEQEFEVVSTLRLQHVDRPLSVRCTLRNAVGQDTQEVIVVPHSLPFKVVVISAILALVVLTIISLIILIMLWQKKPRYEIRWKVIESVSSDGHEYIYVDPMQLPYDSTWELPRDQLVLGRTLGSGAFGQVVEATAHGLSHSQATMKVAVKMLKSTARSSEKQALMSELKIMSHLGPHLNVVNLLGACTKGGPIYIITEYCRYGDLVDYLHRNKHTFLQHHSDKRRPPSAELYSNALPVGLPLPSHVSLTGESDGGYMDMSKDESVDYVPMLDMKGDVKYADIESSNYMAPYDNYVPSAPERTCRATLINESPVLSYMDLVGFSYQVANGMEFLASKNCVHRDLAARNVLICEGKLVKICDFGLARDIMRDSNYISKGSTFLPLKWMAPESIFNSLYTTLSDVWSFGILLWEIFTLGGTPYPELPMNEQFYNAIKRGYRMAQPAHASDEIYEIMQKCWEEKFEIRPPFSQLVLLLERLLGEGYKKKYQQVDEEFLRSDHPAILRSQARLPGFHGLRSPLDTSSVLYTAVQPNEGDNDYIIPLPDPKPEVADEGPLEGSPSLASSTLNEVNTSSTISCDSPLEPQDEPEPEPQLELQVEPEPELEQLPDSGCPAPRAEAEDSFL

| Drug uptake [4] [nmol/mg] | Drug uptake [7] [nmol/mg] | remaining at 8 h, 1 µM [8] [%] | logD at 4 h [9] | remaining at 8 h, 1 µM [10] [%] | IC50 [13] [nM] | Drug uptake [14] [pmol/min] | IC50 [15] [nM] | log(activity) [16] | inhibition [17] | IC50 [18] [nM] | Drug uptake [19] | inhibition [15] | Structure (SMILES) | Activity [2] | inhibition at 0.01 µM [3] [%] | inhibition at 1 µM [5] [%] | inhibition [6] | inhibition [11] | inhibition [12] | inhibition [20] | also measured |
| --- | --- | --- | --- | --- | --- | --- | --- | --- | --- | --- | --- | --- | --- | --- | --- | --- | --- | --- | --- | --- | --- |
| 5.72 | 2.9 | 97.3 | 2.51 | 102 | – | – | – | – | – | – | – | – | CCN(CC)CCNC(=O)c1c(C)[nH]c(/C=C2\C(=O)Nc3ccc(F)cc32)c1C [SUNITINIB] | Non-Toxic | 30 | 33 | Active | Active | Active | – | inhibition [1]: inactive |
| 0.48 | 0.43 | 104 | -2.56 | 107 | 5.1 | 8 | 10000 | 0.9 | Active | 101 | Not Active | – | CCN(CCNC(=O)c1c(C)[nH]c(/C=C2\C(=O)Nc3ccc(F)cc32)c1C)CCOCCOCCOCc1cn(CCCCN2C[C@@H]3C[C@H]2C(=O)N[C@@H](CCCNC(=N)N)C(=O)NCC(=O)N[C@@H](CC(=O)O)C(=O)N3)nn1 | Non-Toxic | – | 24 | inactive | – | Active | – | – |
| 0.94 | 0.54 | 109 | -3.02 | 98.6 | 3.8 | 15.7 | 500 | 1.19 | Active | 95.8 | Not Active | Dose-dependent effect | CCN(CCNC(=O)c1c(C)[nH]c(/C=C2\C(=O)Nc3ccc(F)cc32)c1C)CCOCCOCCNC(=O)c1cc(OCc2cn(CCCCN3C[C@@H]4C[C@H]3C(=O)N[C@@H](CCCNC(=N)N)C(=O)NCC(=O)N[C@@H](CC(=O)O)C(=O)N4)nn2)cc(OCc2cn(CCCCN3C[C@@H]4C[C@H]3C(=O)N[C@@H](CCCNC(=N)N)C(=O)NCC(=O)N[C@@H](CC(=O)O)C(=O)N4)nn2)c1 | Non-Toxic | 43 | 41 | Active | Active | Active | Active | IC50 [21]: 9 nM; IC50 [22]: 420 nM |
| – | – | – | – | – | – | – | – | – | – | – | – | – | N=C(N)NCCC[C@@H]1NC(=O)[C@@H]2C[C@@H](CN2CCN)NC(=O)[C@H](CC(=O)O)NC(=O)CNC1=O | – | – | – | – | – | – | – | IC50 [23]: 152 nM; IC50 [24]: 315 nM; IC50 [25]: 6.1 nM |
| 0.26 | 0.22 | 88.2 | -2.03 | 99 | 1.24 | 4.3 | 500 | 0.64 | Active | 30.7 | – | Dose-dependent effect | Cc1[nH]c(/C=C2\C(=O)Nc3ccc(F)cc32)c(C)c1C(=O)NCCNC(=O)CCc1cn(CCCCN2C[C@@H]3C[C@H]2C(=O)N[C@@H](CCCNC(=N)N)C(=O)NCC(=O)N[C@@H](CC(=O)O)C(=O)N3)nn1 | Non-Toxic | 52 | 46 | inactive | – | Active | Active | – |
